In ChEMBL document CHEMBL4346667 (Eur J Med Chem, 2019):
The source made the active and inactive calls. The rule behind the calls is not given here.

Legend:
[1] = tested on: MCF7; assay: Induction of apoptosis in human MCF7 cells assessed as early apoptotic cells at 1 uM after 48 hrs by Annexin V-FITC/propidium iodide staining-based flow cytometric analysis (reference value: 9.1%); type: functional
In short: (§1)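 Log-phase cells seeded in 6-well plates and treated after adhesion; incubated in cycles of 6 h on/6 h off up to 48 h. Collected after PBS washes and trypsin, resuspended in Ca2+-enriched binding buffer. Stained with annexin V (1 µg/mL) plus PI (0.5 µg/mL) 15 min in the dark at room temperature. 10,000 events, FL1 vs FL2. At least three repeats.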

[2] = tested on: MCF7; assay: Induction of apoptosis in human MCF7 cells assessed as late apoptotic cells at 5 uM after 24 hrs by Annexin V-FITC/propidium iodide staining-based flow cytometric analysis (reference value: 5.6%); type: functional; in short: as §1
[3] = tested on: MCF7; assay: Induction of apoptosis in human MCF7 cells assessed as necrotic cells at 10 uM after 24 hrs by Annexin V-FITC/propidium iodide staining-based flow cytometric analysis (reference value: 0.2%); type: functional
[4] = tested on: MCF7; assay: Induction of apoptosis in human MCF7 cells assessed as necrotic cells at 25 uM after 24 hrs by Annexin V-FITC/propidium iodide staining-based flow cytometric analysis (reference value: 0.1%); type: functional
[5] = tested on: MCF7; assay: Induction of apoptosis in human MCF7 cells at 1 uM after 48 hrs by Annexin V-FITC/propidium iodide staining-based flow cytometric analysis; type: functional, cell-based
In short: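 Log-phase cells were seeded and treated after adhering, for 48 h in cycles of 6 h on and 6 h off. Cells were stained with annexin V (1 µg/mL) and PI (0.5 µg/mL) in Ca2+-enriched binding buffer for 15 min in the dark at room temperature. 10,000 events were read by flow cytometry (FL1 vs FL2). Apoptosis was the sum of early and late stages. At least three repeats.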

[6] = tested on: MCF7; assay: Induction of apoptosis in human MCF7 cells assessed as viable cells at 10 uM after 6 hrs by Annexin V-FITC/propidium iodide staining-based flow cytometric analysis (reference value: 92.8%); type: functional; conditions: MCF7, 6 h, read-out: Activity
[7] = tested on: MCF7; assay: Induction of apoptosis in human MCF7 cells assessed as late apoptotic cells at 5 uM after 48 hrs by Annexin V-FITC/propidium iodide staining-based flow cytometric analysis (reference value: 2.8%); type: functional; in short: as §1
[8] = tested on: MCF7; assay: Induction of apoptosis in human MCF7 cells assessed as necrotic cells at 50 uM after 24 hrs by Annexin V-FITC/propidium iodide staining-based flow cytometric analysis (reference value: 0.1%); type: functional
[9] = tested on: MCF7; assay: Induction of apoptosis in human MCF7 cells assessed as viable cells at 1 uM after 48 hrs by Annexin V-FITC/propidium iodide staining-based flow cytometric analysis (reference value: 87.9%); type: functional; conditions: MCF7, 48 h, read-out: Activity
[10] = tested on: MCF7; assay: Induction of apoptosis in human MCF7 cells assessed as viable cells at 5 uM after 48 hrs by Annexin V-FITC/propidium iodide staining-based flow cytometric analysis (reference value: 87.9%); type: functional; conditions: MCF7, 48 h, read-out: Activity
[11] = tested on: MCF7; assay: Induction of apoptosis in human MCF7 cells assessed as early apoptotic cells at 1 uM after 24 hrs by Annexin V-FITC/propidium iodide staining-based flow cytometric analysis (reference value: 2.1%); type: functional; in short: as §1
[12] = tested on: MCF7; assay: Antitumor activity against human MCF7 cells xenografted in BALB/c nude mouse assessed as inhibition of tumor growth at 40 mg/kg administered for a week; type: functional
In short: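 Male BALB/c nude mice, 4 weeks old, 15-20 g. Log-phase MCF-7 cells in DMEM, 0.1 mL of 1×10^6 cells/mL, injected subcutaneously into the hind leg. Calipers twice weekly; at about 90 mm3, groups of 5. Vehicle was isotonic saline plus 0.005% DMSO. Injected at 40 mg/kg for a week; tumour volume recorded daily.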

[13] = tested on: MCF7; assay: Induction of apoptosis in human MCF7 cells assessed as early apoptotic cells at 5 uM after 48 hrs by Annexin V-FITC/propidium iodide staining-based flow cytometric analysis (reference value: 9.1%); type: functional; in short: as §1
[14] = tested on: MCF7; assay: Induction of apoptosis in human MCF7 cells assessed as viable cells at 1 uM after 6 hrs by Annexin V-FITC/propidium iodide staining-based flow cytometric analysis (reference value: 92.8%); type: functional; conditions: MCF7, 6 h, read-out: Activity
[15] = tested on: MCF7; assay: Induction of apoptosis in human MCF7 cells assessed as early apoptotic cells at 50 uM after 24 hrs by Annexin V-FITC/propidium iodide staining-based flow cytometric analysis (reference value: 2.1%); type: functional; in short: as §1
[16] = tested on: MCF7; assay: Induction of apoptosis in human MCF7 cells assessed as early apoptotic cells at 5 uM after 6 hrs by Annexin V-FITC/propidium iodide staining-based flow cytometric analysis (reference value: 2%); type: functional; in short: as §1
[17] = tested on: MCF7; assay: Induction of apoptosis in human MCF7 cells assessed as viable cells at 10 uM after 24 hrs by Annexin V-FITC/propidium iodide staining-based flow cytometric analysis (reference value: 92.1%); type: functional; conditions: MCF7, 24 h, read-out: Activity
[18] = tested on: MCF7; assay: Induction of apoptosis in human MCF7 cells assessed as late apoptotic cells at 1 uM after 48 hrs by Annexin V-FITC/propidium iodide staining-based flow cytometric analysis (reference value: 2.8%); type: functional; in short: as §1
[19] = tested on: MCF7; assay: Induction of apoptosis in human MCF7 cells assessed as late apoptotic cells at 1 uM after 6 hrs by Annexin V-FITC/propidium iodide staining-based flow cytometric analysis (reference value: 4.7%); type: functional; in short: as §1
[20] = tested on: MCF7; assay: Induction of apoptosis in human MCF7 cells assessed as early apoptotic cells at 50 uM after 6 hrs by Annexin V-FITC/propidium iodide staining-based flow cytometric analysis (reference value: 2%); type: functional; in short: as §1
[21] = tested on: MCF7; assay: Induction of apoptosis in human MCF7 cells assessed as late apoptotic cells at 2505 uM after 24 hrs by Annexin V-FITC/propidium iodide staining-based flow cytometric analysis (reference value: 5.6%); type: functional; in short: as §1
[22] = tested on: MCF7; assay: Induction of apoptosis in human MCF7 cells assessed as early apoptotic cells at 10 uM after 24 hrs by Annexin V-FITC/propidium iodide staining-based flow cytometric analysis (reference value: 2.1%); type: functional; in short: as §1
[23] = tested on: MCF7; assay: Induction of apoptosis in human MCF7 cells assessed as viable cells at 25 uM after 48 hrs by Annexin V-FITC/propidium iodide staining-based flow cytometric analysis (reference value: 87.9%); type: functional; conditions: MCF7, 48 h, read-out: Activity
[24] = tested on: MCF7; assay: Induction of apoptosis in human MCF7 cells assessed as early apoptotic cells at 1 uM after 6 hrs by Annexin V-FITC/propidium iodide staining-based flow cytometric analysis (reference value: 2%); type: functional; in short: as §1
[25] = tested on: MCF7; assay: Induction of apoptosis in human MCF7 cells assessed as viable cells at 50 uM after 6 hrs by Annexin V-FITC/propidium iodide staining-based flow cytometric analysis (reference value: 92.8%); type: functional; conditions: MCF7, 6 h, read-out: Activity
[26] = tested on: MCF7; assay: Induction of apoptosis in human MCF7 cells assessed as viable cells at 50 uM after 24 hrs by Annexin V-FITC/propidium iodide staining-based flow cytometric analysis (reference value: 92.1%); type: functional; conditions: MCF7, 24 h, read-out: Activity
[27] = tested on: MCF7; assay: Induction of apoptosis in human MCF7 cells assessed as necrotic cells at 10 uM after 6 hrs by Annexin V-FITC/propidium iodide staining-based flow cytometric analysis (reference value: 0.5%); type: functional
[28] = tested on: MCF7; assay: Induction of apoptosis in human MCF7 cells assessed as necrotic cells at 1 uM after 6 hrs by Annexin V-FITC/propidium iodide staining-based flow cytometric analysis (reference value: 0.5%); type: functional

In the case of `COc1cc([C@@H]2c3cc4c(cc3[C@@H](O[C@@H]3O[C@@H]5CO[C@@H](C)O[C@H]5[C@H](O)[C@H]3O)[C@H]3COC(=O)[C@H]23)OCO4)cc(OC)c1O` [ETOPOSIDE], the Activity [1] is reported as 14.8%, the Activity [2] is reported as 8.4% and the Activity [3] is reported as 0.8%. For the same compound, the Activity [4] was 1.6%, the Activity [5] was “inactive” and the viability at 10 µM [6] was 87.7%. For the same compound, the Activity [7] was 15.1%, the Activity [8] was 0.9% and the viability at 1 µM [9] was 79.1%. For the same compound, the viability at 5 µM [10] was 21.7%, the Activity [11] was 2.2% and the inhibition in vivo at 40 mg/kg [12] was 43.2%. It also gave an Activity [13] of 62.1%, a viability at 1 µM [14] of 90.8% and an Activity [15] of 12.4%. The Activity [16] was 2%, the viability at 10 µM [17] was 73.9% and the Activity [18] was 6%. It also gave an Activity [19] of 7.1%, an Activity [20] of 2.9% and an Activity [21] of 12.7%. For the same compound, the Activity [22] was 13.8%, the viability at 25 µM [23] was 25.7% and the Activity [24] was 1.6%. The viability at 50 µM [25] was 91.6%, the viability at 50 µM [26] was 73.9% and the Activity [27] was 1%. For the same compound, the Activity [28] was 0.5%.
